Data on 15 compounds can be found in ChEMBL document CHEMBL4251559, “Design, synthesis, and evaluation of NDGA analogues as potential anti-ischemic stroke agents” (Eur J Med Chem, 2018).

Data set [1] is described as follows: Antioxidant activity assessed as DPPH radical scavenging activity at 20 mg/ml after 30 mins. It is filed as functional. Put shortly:
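Samples were 20 mg/mL solutions in ethanol, mixed with 0.15 mM ethanolic DPPH (80 µL sample plus 120 µL DPPH). Mixtures were incubated 30 min at 25 °C and absorbance read at 517 nm. Ethanol plus DPPH served as the control. % scavenging = [1-(Ai-Aj)/Ac]×100. Run in triplicate.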
Background: The DPPH test is a chemical assay of radical scavenging.

Data set [2] concerns PC-12. In words: Cytoprotective activity against H2O2-induced damage in rat PC12 cells assessed as increase in cell viability at 5 uM preincubated for 1 hr followed by H2O2 challenge measured after 24 hrs by MTT assay. Type of data set: functional, cell-based. The procedure, abridged:
(§1)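 PC12 cells at 5×10^3/well, attached overnight. Pretreated with 5 µM compound for 1 h or 24 h, then 400 µM H2O2 for 24 h. MTT (5 mg/mL) for 4 h at 37 °C, formazan dissolved in DMSO, OD read at 490 nm. Viability given as % of untreated control.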
Background: Tetrazolium assays rely on reduction of a dye to a coloured formazan, in cell work by metabolically active cells.

Data set [3] concerns PC-12. The data set is described as follows: Cytoprotective activity against H2O2-induced damage in rat PC12 cells assessed as increase in cell viability at 5 uM preincubated for 24 hrs followed by H2O2 challenge measured after 24 hrs by MTT assay. Type of data set: functional, cell-based. Put shortly: as §1
The subject of data set [4] is PC-12. The data set is described as follows: Cytotoxicity against rat PC12 cells assessed as decrease in cell viability at 5 uM after 24 hrs by MTT assay. It is filed as cell-based. The settings on record: pc-12, 24 h. The procedure, abridged: (§2)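 PC12 cells at 5×10^3/well, attached overnight. Exposed to 5 µM compound for 24 h or 72 h without H2O2. MTT 4 h at 37 °C, formazan dissolved in DMSO, OD 490 nm. Viability as % of untreated control.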

The test system of data set [5] is PC-12. In words: Cytotoxicity against rat PC12 cells assessed as decrease in cell viability at 5 uM after 72 hrs by MTT assay. To be noted: pc-12, 72 h. Type of data set: cell-based. The procedure, abridged: as §2
Data set [6] relates to PC-12. In words: Cytoprotective activity against H2O2-induced damage in rat PC12 cells assessed as increase in cell viability preincubated for 1 to 24 hrs followed by H2O2 challenge measured after 24 hrs by MTT assay. It is filed as functional, cell-based. The procedure, abridged: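 PC12 cells at 5×10^3/well, attached overnight. Pretreated 1 h or 24 h at 2.5, 5 or 7.5 µM, then 400 µM H2O2 for 24 h. MTT 4 h at 37 °C, DMSO solubilisation, OD 490 nm. Viability as % of control. Mean ± SD, n = 3, one-way ANOVA with Tukey test.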

Data set [7] has as its system PC-12. The data set is described as follows: Cytoprotective activity against H2O2-induced damage in rat PC12 cells assessed as decrease in MDA levels preincubated for 1 to 24 hrs followed by H2O2 challenge measured after 16 hrs. It is filed as functional, cell-based. The procedure, abridged:
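PC12 cells in DMEM with 10% FBS at 37 °C, 5% CO2. Pre-incubated 1 h or 24 h with compound (2.5, 5, 7.5 µM; reference compounds 5 µM), then exposed to 700 µM H2O2 for 16 h. Supernatant taken after centrifugation at 1600 × g for 10 min at 4 °C, and MDA measured with a kit. Mean ± SD, n = 3, one-way ANOVA with Tukey test.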

For data set [8], the system named is PC-12. In words: Cytoprotective activity against H2O2-induced damage in rat PC12 cells assessed as decrease in ROS accumulation at 5 uM preincubated for 1 to 24 hrs followed by H2O2 challenge measured after 3 hrs by DCFH-DA dye-based flow cytometric method. Type of data set: functional, cell-based. The procedure, abridged:
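PC12 cells seeded at 3 × 10^5/mL and attached overnight. Pre-incubated 1 h or 24 h with 5 µM compound, then H2O2 for 3 h. Loaded with DCFH-DA at 37 °C for 30 min, detached enzymatically, washed in PBS, filtered and analysed by flow cytometry. Mean ± SD, n = 3.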
(In general: Flow cytometry measures light scatter and fluorescence of single cells or particles in a stream.)

Data set [9] addresses T1, Nuclear factor erythroid 2-related factor 2 (Rattus norvegicus) (UniProt O54968).
T1 sequence (whole entry): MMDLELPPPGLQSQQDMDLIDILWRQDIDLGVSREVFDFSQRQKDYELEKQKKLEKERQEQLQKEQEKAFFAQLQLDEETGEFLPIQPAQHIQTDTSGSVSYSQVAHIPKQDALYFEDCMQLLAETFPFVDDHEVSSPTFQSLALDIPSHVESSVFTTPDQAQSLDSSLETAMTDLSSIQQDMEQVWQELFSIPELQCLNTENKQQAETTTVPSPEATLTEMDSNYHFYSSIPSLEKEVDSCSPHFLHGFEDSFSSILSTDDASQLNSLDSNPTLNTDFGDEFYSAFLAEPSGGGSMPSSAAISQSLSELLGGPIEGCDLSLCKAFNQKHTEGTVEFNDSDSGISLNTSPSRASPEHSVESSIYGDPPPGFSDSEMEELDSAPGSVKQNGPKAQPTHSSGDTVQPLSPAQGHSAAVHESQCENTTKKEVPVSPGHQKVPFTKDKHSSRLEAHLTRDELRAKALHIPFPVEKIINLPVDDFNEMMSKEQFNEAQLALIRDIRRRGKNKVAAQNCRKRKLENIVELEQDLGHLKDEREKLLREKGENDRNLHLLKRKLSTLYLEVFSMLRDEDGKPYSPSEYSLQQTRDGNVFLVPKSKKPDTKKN
In words: Induction of Nrf2 translocation in nucleus of rat PC12 cells at 5 uM after 6 hrs by DAPI staining-based fluorescence microscopic method. It is filed as cell-based. Put shortly: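 PC12 cells on coverslips treated with 5 µM compound for 6 h. Fixed in 4% paraformaldehyde (20 min, 4 °C), permeabilised with 1% Triton X-100, blocked with 1% BSA. Anti-Nrf2 (1:300) overnight at 4 °C, then PE-labelled secondary (1:300) 1 h in the dark. DAPI counterstain, imaged by fluorescence microscopy.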

Data set [10] has as its target T1, Nuclear factor erythroid 2-related factor 2 (Rattus norvegicus). In words: Induction of Nrf2 translocation in nucleus of rat PC12 cells assessed as upregulation of HO-1 protein expression after 24 hrs by Western blot method. It is filed as cell-based. The procedure, abridged: (§3)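 PC12 cells treated 24 h at 2.5, 5 or 10 µM; reference compounds at 10 µM. Lysed in ice-cold RIPA, run on 10% SDS-PAGE and transferred to PVDF. Probed with anti-HO-1 (1:300) and GAPDH (1:1000) overnight at 4 °C, then HRP anti-rabbit IgG 1 h. Mean ± SD, n = 3, one-way ANOVA with Tukey test.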

For data set [11], the system named is Rattus norvegicus. In words: Antiischemic stroke activity in Sprague-Dawley rat middle cerebral artery occlusion-induced ischemia-reperfusion injury model assessed as decrease in infarct size at 0.2 mg/kg, icv as nanoparticle measured after 72 hrs by TTC staining-based assay. It is filed as functional, organism-based. The procedure, abridged:
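Male Sprague-Dawley rats (250-280 g), n = 7 per group. Nanoparticle-loaded drug (0.2 mg/kg) or isovolumetric saline or vehicle (polymer:DMSO:distilled water 50 mg:1 mL:3 mL) given by intracerebroventricular injection 2 h before MCAO. Filament occlusion for 2 h, then 72 h reperfusion. Brain slices stained with TTC at 37 °C for 30 min, photographed, and infarct area quantified by image analysis.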

Data set [12] has as its system Rattus norvegicus. The data set is described as follows: Antiischemic stroke activity in Sprague-Dawley rat middle cerebral artery occlusion-induced ischemia-reperfusion injury model assessed as decrease in neurological score at 0.2 mg/kg, icv as nanoparticle measured after 72 hrs by Longa's method. Type of data set: functional, organism-based. The procedure, abridged: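 Male Sprague-Dawley rats (250-280 g), n = 7 per group. Intracerebroventricular injection of nanoparticle formulation 0.2 mg/kg 2 h before MCAO. Vehicle was polymer:DMSO:distilled water (50 mg:1 mL:3 mL). Intraluminal thread (about 1.8 cm) via ECA, 2 h occlusion, then 72 h reperfusion. Neurological deficit scored at 72 h on Longa's 0–4 scale. Mean ± SD, n ≥ 6.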

Data set [13] deals with T1, Nuclear factor erythroid 2-related factor 2 (Rattus norvegicus). The data set is described as follows: Induction of Nrf2 translocation in nucleus of rat PC12 cells assessed as upregulation of HO-1 protein expression at 5 uM after 24 hrs by Western blot method.
The target is the same in data set [14]. In words: Induction of Nrf2 translocation in nucleus of rat PC12 cells assessed as upregulation of HO-1 protein expression at 10 uM after 24 hrs by Western blot method. It is filed as cell-based. The procedure, abridged: as §3

Active and inactive are the calls of the source. The rule behind the calls is not given here.

On to `O=C1/C(=C/c2ccc(O)c(O)c2)CN(Cc2ccccc2)C/C1=C\c1ccc(O)c(O)c1`, for which the result (in data set [1]; in the data set on PC-12 [2]) was Active.

On to `O=C1/C(=C/c2ccc(O)c(O)c2)COC/C1=C\c1ccc(O)c(O)c1`, for which the result (in data set [1]; with PC-12 [3]; in the data set on PC-12 [2]) was Active. The figures for the Activity result in the data set with PC-12 [4] and in the data set on PC-12 [5] were “Non-Toxic” and “Toxic”, respectively.

As to `O=C1/C(=C/c2ccc(O)c(O)c2)CN(C(=O)OCc2ccccc2)C/C1=C\c1ccc(O)c(O)c1`, the outcome (in data set [1]; in the data set on PC-12 [2]) was Active.

Take `CCCN1C/C(=C\c2ccc(O)c(O)c2)C(=O)/C(=C/c2ccc(O)c(O)c2)C1`: the outcome (in data set [1]; in the data set with PC-12 [2]) was Active.

In the case of `O=C1/C(=C/c2ccc(O)c(O)c2)CN(C2CC2)C/C1=C\c1ccc(O)c(O)c1`, the outcome (in data set [1]; with PC-12 [2]) was Active.

Take `O=C1/C(=C/c2ccc(O)c(O)c2)CNC/C1=C\c1ccc(O)c(O)c1`: the result (in [1]; in the data set on PC-12 [3]; in the data set on PC-12 [2]) was Active. Besides, the Activity result in the data set with PC-12 [4] is reported as “Non-Toxic”; in the data set with PC-12 [5], “Toxic”.

As to `CCOC(=O)N1C/C(=C\c2ccc(O)c(O)c2)C(=O)/C(=C/c2ccc(O)c(O)c2)C1`, the outcome (in data set [1]; with PC-12 [2]) was Active.

Take `O=C1C(=Cc2ccc(O)c(O)c2)CC/C1=C\c1ccc(O)c(O)c1`: the result (in [1]; with PC-12 [3]; in the data set with PC-12 [2]; in the data set on PC-12 [8]; in data set [9]; in the data set on Rattus norvegicus [11]) was Active. Moreover, the result with Rattus norvegicus [12] was Active. The Activity entry with PC-12 [4] was “Non-Toxic”; in the data set on PC-12 [5], “Toxic”; in the data set with PC-12 [6] it was “Dose-dependent effect”; in the data set with PC-12 [7], “Dose-dependent effect”; in data set [10], “Dose-dependent effect”. In addition, the outcome in [13] was inactive.

With `CC1=NN(c2ccccc2)C(=O)C1`, the result in the data set with Rattus norvegicus [11] and in the data set with Rattus norvegicus [12] was Active.

For the compound `C[C@H](Cc1ccc(O)c(O)c1)[C@@H](C)Cc1ccc(O)c(O)c1`, the outcome (in data set [1]; in the data set on PC-12 [2]; in [9]; in [14]) was Active.

Consider `CC(C)(C)c1cc(O)ccc1O`, for which the outcome in data set [9] and in data set [14] was Active.

Turning to `O=C1/C(=C/c2ccc(O)c(O)c2)CN(CCc2ccccc2)C/C1=C\c1ccc(O)c(O)c1`, the outcome (in [1]; in the data set on PC-12 [2]) was Active.

`O=C1C(=Cc2ccc(O)c(O)c2)CCC/C1=C\c1ccc(O)c(O)c1`: the outcome (in data set [1]; in the data set on PC-12 [2]) was Active.

As to `CN1C/C(=C\c2ccc(O)c(O)c2)C(=O)/C(=C/c2ccc(O)c(O)c2)C1`, the outcome (in [1]; with PC-12 [2]) was Active.

Consider `O=C1/C(=C/c2ccc(O)c(O)c2)CSC/C1=C\c1ccc(O)c(O)c1`, for which the outcome (in data set [1]; in the data set on PC-12 [2]) was Active.
